Data as given in ChEMBL document CHEMBL1149324, “New steroidal dimers with antifungal and antiproliferative activity” (J Med Chem, 2004).
Values after ≈ are worked out from the molar mass of the structure shown.

How the values were obtained:
Candida albicans = test: Minimum inhibitory concentration against Candida albicans; type: functional
Method in brief: (§1)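 Disk diffusion on YPG agar. Yeast suspension from 24 h YPG broth (C. albicans five isolates and Y. lipolytica at 28 °C, B. poitrasii at 37 °C) spread-plated. Filter disks carried a DMSO control or graded compound amounts from 1 mg/mL DMSO stock. Plates incubated 28 °C, 24 h. MIC taken as lowest concentration giving an inhibition zone; triplicate.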

Benjaminiella = test: Minimum inhibitory concentration against Benjaminiella poitrassi; type: functional; method in brief: as §1
Yarrowia lipolytica = test: Minimum inhibitory concentration against Yarrowia lipolytica; type: functional; method in brief: as §1
HEp-2 = test: Antiproliferative activity against HEp-2 cells; type: functional, cell-based; details: Homo sapiens
Method in brief: (§2)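 MEM with 10% heat-inactivated FBS at 37 °C, 5% CO2. Cells seeded at 15 000/well and adhered 24 h. Treated in triplicate for 72 h with 0, 0.1, 1.0 or 10 μM compound from DMSO stock. MTT 1 mg/mL for 4 h at 37 °C, formazan dissolved in 2-propanol, OD 570 nm (630 nm reference). DMSO-only cells set as 100% growth.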

MCF7 = test: In vitro antiproliferative activity against MCF-7 cells; type: functional, cell-based; details: Homo sapiens; method in brief: as §2

| IC50 (MCF7) | Compound | MIC (Candida albicans) | MIC (Benjaminiella) | MIC (Yarrowia lipolytica) | IC50 (HEp-2) |
| --- | --- | --- | --- | --- | --- |
| – | C[C@H](CCC(=O)NCCNCCNC(=O)CC[C@H](C)[C@H]1CCC2C3C(C[C@@H](O)[C@@]21C)[C@@]1(C)CC[C@@H](O)CC1C[C@H]3O)[C@H]1CCC2C3C(C[C@@H](O)[C@@]21C)[C@@]1(C)CC[C@@H](O)CC1C[C@H]3O (stereo partly drawn) | 0.0113 µM (≈ 0.01 µg/mL) | 0.0113 µM (≈ 0.01 µg/mL) | 0.0113 µM (≈ 0.01 µg/mL) | – |
| 2200 nM | C[C@H](CCC(=O)NCCNC(=O)CC[C@H](C)[C@H]1CCC2C3CCC4C[C@H](O)CC[C@]4(C)C3C[C@@H](O)[C@@]21C)[C@H]1CCC2C3CCC4C[C@H](O)CC[C@]4(C)C3C[C@@H](O)[C@@]21C (stereo partly drawn) | – | – | – | 2200 nM |
| – | C[C@@H]1C[C@@H]([C@H](O)CC2CC(=O)NC(=O)C2)C(=O)[C@@H](C)C1 [CYCLOHEXIMIDE] | > 0.9 µM | 0.071 µM (≈ 0.02 µg/mL) | 0.106 µM (≈ 0.0298 µg/mL) | – |
